Source: ChEMBL document CHEMBL3751707, “Silicon Incorporated Morpholine Antifungals: Design, Synthesis, and Biological Evaluation” (ACS Med Chem Lett, 2015)
≈ marks a conversion by molar mass, not a printed value.

Tests used:
Nakaseomyces glabratus [1] = test: Antifungal activity against Candida glabrata NCYC 388 after 24 to 36 hrs by broth microdilution method; type: functional, organism-based
How it was run: (§1)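 CLSI broth microdilution against yeasts (M27-A3) and filamentous fungi (M38-A2). Read-outs: IC50 (concentration giving 50% growth inhibition), MIC, and MFC (minimum fungicidal concentration), all in μg/mL. Assay done twice in triplicate.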

Candida albicans [2] = test: Antifungal activity against Candida albicans ATCC 24433 after 72 hrs by broth microdilution method; type: functional; conditions: ATCC 24433, 72 h; how it was run: as §1
Cryptococcus neoformans [3] = test: Antifungal activity against Cryptococcus neoformans ATCC 34664 after 24 to 36 hrs by broth microdilution method; type: functional, organism-based; how it was run: as §1
Candida tropicalis [4] = test: Antifungal activity against Candida tropicalis ATCC 750 after 72 hrs by broth microdilution method; type: functional; conditions: ATCC 750, 72 h; how it was run: as §1
Cryptococcus neoformans [5] = test: Antifungal activity against Cryptococcus neoformans ATCC 34664 after 72 hrs by broth microdilution method; type: functional; conditions: ATCC 34664, 72 h; how it was run: as §1
Aspergillus niger [6] = test: Antifungal activity against Aspergillus niger ATCC 10578 after 72 hrs by broth microdilution method; type: functional; conditions: ATCC 10578, 72 h; how it was run: as §1
Candida albicans [7] = test: Antifungal activity against Candida albicans ATCC 24433 after 24 to 36 hrs by broth microdilution method; type: functional, organism-based; how it was run: as §1
Aspergillus niger [8] = test: Antifungal activity against Aspergillus niger ATCC 10578 after 48 hrs by broth microdilution method; type: functional, organism-based; conditions: ATCC 10578, 48 h; how it was run: as §1
Candida albicans [9] = test: Antifungal activity against Candida albicans ATCC 10231 after 72 hrs by broth microdilution method; type: functional; conditions: ATCC 10231, 72 h; how it was run: as §1
Candida albicans [10] = test: Antifungal activity against Candida albicans ATCC 10231 after 24 to 36 hrs by broth microdilution method; type: functional, organism-based; how it was run: as §1
Candida tropicalis [11] = test: Antifungal activity against Candida tropicalis ATCC 750 after 24 to 36 hrs by broth microdilution method; type: functional, organism-based; how it was run: as §1
Nakaseomyces glabratus [12] = test: Antifungal activity against Candida glabrata NCYC 388 after 72 hrs by broth microdilution method; type: functional; conditions: NCYC 388, 72 h; how it was run: as §1
[13] = Toxicity in human RBC assessed as hemolysis upto 128 ug/ml; type: cell-based; conditions: erythrocyte

| Structure (SMILES) | IC50 (Nakaseomyces glabratus [1]) [µg/mL] | MIC (Nakaseomyces glabratus [1]) [µg/mL] | MFC (Candida albicans [2]) [µg/mL] | IC50 (Cryptococcus neoformans [3]) [µg/mL] | MIC (Cryptococcus neoformans [3]) [µg/mL] | MFC (Candida tropicalis [4]) [µg/mL] | MFC (Cryptococcus neoformans [5]) [µg/mL] | MFC (Aspergillus niger [6]) [µg/mL] | IC50 (Candida albicans [7]) [µg/mL] | MIC (Candida albicans [7]) [µg/mL] | IC50 (Aspergillus niger [8]) [µg/mL] | MIC (Aspergillus niger [8]) [µg/mL] | MFC (Candida albicans [9]) [µg/mL] | IC50 (Candida albicans [10]) [µg/mL] | MIC (Candida albicans [10]) [µg/mL] | IC50 (Candida tropicalis [11]) [µg/mL] | MIC (Candida tropicalis [11]) [µg/mL] | MFC (Nakaseomyces glabratus [12]) [µg/mL] | Activity [13] |
| --- | --- | --- | --- | --- | --- | --- | --- | --- | --- | --- | --- | --- | --- | --- | --- | --- | --- | --- | --- |
| CCC(C)(C)c1ccc(CC(C)CN2CC[Si](C)(C)CC2)cc1 (stereo not given) | 1.47 (≈ 4.43 µM) | 4 (≈ 12.1 µM) | 16 (≈ 48.2 µM) | 1.4 (≈ 4.22 µM) | 2 (≈ 6.03 µM) | 256 (≈ 772 µM) | 4 (≈ 12.1 µM) | 64 (≈ 193 µM) | 1.68 (≈ 5.07 µM) | 4 (≈ 12.1 µM) | 0.16 (≈ 0.482 µM) | 0.5 (≈ 1.51 µM) | 64 (≈ 193 µM) | 0.28 (≈ 0.844 µM) | 0.5 (≈ 1.51 µM) | 13.8 (≈ 41.6 µM) | 64 (≈ 193 µM) | 4 (≈ 12.1 µM) | – |
| CC(Cc1ccc(C(C)(C)C)cc1)C(=O)N1CC[Si](C)(C)CC1 (stereo not given) | – | ≥ 256 | ≥ 256 | – | ≥ 256 | ≥ 256 | ≥ 256 | ≥ 256 | – | ≥ 256 | – | ≥ 256 | ≥ 256 | – | ≥ 256 | – | ≥ 256 | ≥ 256 | – |
| CC(Cc1ccc([Si](C)(C)C)cc1)CN1CCS(=O)(=O)CC1 (stereo not given) | – | ≥ 256 | ≥ 256 | – | ≥ 256 | ≥ 256 | ≥ 256 | ≥ 256 | – | ≥ 256 | – | ≥ 256 | ≥ 256 | – | ≥ 256 | – | ≥ 256 | ≥ 256 | – |
| CCN(CC)CC(C)Cc1ccc([Si](C)(C)C)cc1 (stereo not given) | 1.85 (≈ 6.67 µM) | 4 (≈ 14.4 µM) | 32 (≈ 115 µM) | 1.5 (≈ 5.4 µM) | 4 (≈ 14.4 µM) | 256 (≈ 922 µM) | 32 (≈ 115 µM) | > 256 | 3.75 (≈ 13.5 µM) | 8 (≈ 28.8 µM) | 64 (≈ 231 µM) | 256 (≈ 922 µM) | 4 (≈ 14.4 µM) | 0.57 (≈ 2.05 µM) | 2 (≈ 7.21 µM) | 4.85 (≈ 17.5 µM) | 16 (≈ 57.7 µM) | > 256 | – |
| CC(Cc1ccc(C(C)(C)C)cc1)C(=O)NC[Si](C)(C)c1ccccc1 (stereo not given) | – | ≥ 256 | ≥ 256 | – | ≥ 256 | ≥ 256 | ≥ 256 | ≥ 256 | – | ≥ 256 | – | ≥ 256 | ≥ 256 | – | ≥ 256 | – | ≥ 256 | ≥ 256 | – |
| CC(Cc1ccc([Si](C)(C)C)cc1)CN1CCSCC1 (stereo not given) | 0.25 (≈ 0.813 µM) | 0.5 (≈ 1.63 µM) | 8 (≈ 26 µM) | 0.8 (≈ 2.6 µM) | 2 (≈ 6.5 µM) | > 256 | 64 (≈ 208 µM) | > 256 | 0.245 (≈ 0.797 µM) | 1 (≈ 3.25 µM) | 1 (≈ 3.25 µM) | 2 (≈ 6.5 µM) | 2 (≈ 6.5 µM) | 0.5 (≈ 1.63 µM) | 1 (≈ 3.25 µM) | 0.25 (≈ 0.813 µM) | 2 (≈ 6.5 µM) | 8 (≈ 26 µM) | Non-toxic |
| CC(Cc1ccc([Si](C)(C)C)cc1)CN1CCCCC1 (stereo not given) | 0.035 (≈ 0.121 µM) | 0.125 (≈ 0.432 µM) | 2 (≈ 6.91 µM) | 0.0625 (≈ 0.216 µM) | 0.125 (≈ 0.432 µM) | 64 (≈ 221 µM) | 8 (≈ 27.6 µM) | 128 (≈ 442 µM) | 0.12 (≈ 0.414 µM) | 0.25 (≈ 0.863 µM) | 41.2 (≈ 142 µM) | 64 (≈ 221 µM) | 32 (≈ 111 µM) | 0.11 (≈ 0.38 µM) | 0.25 (≈ 0.863 µM) | 1 (≈ 3.45 µM) | 4 (≈ 13.8 µM) | 8 (≈ 27.6 µM) | Non-toxic |
| CC(Cc1ccc([Si](C)(C)C)cc1)CN1CCCC1 (stereo not given) | 0.319 (≈ 1.16 µM) | 1 (≈ 3.63 µM) | 8 (≈ 29 µM) | 0.25 (≈ 0.907 µM) | 1 (≈ 3.63 µM) | 128 (≈ 465 µM) | 4 (≈ 14.5 µM) | 256 (≈ 929 µM) | 0.97 (≈ 3.52 µM) | 2 (≈ 7.26 µM) | 50.1 (≈ 182 µM) | 64 (≈ 232 µM) | 2 (≈ 7.26 µM) | 0.31 (≈ 1.13 µM) | 0.5 (≈ 1.81 µM) | 2.76 (≈ 10 µM) | 16 (≈ 58.1 µM) | 32 (≈ 116 µM) | – |
| CC(Cc1ccc(C(C)(C)C)cc1)CN1CC[Si](C)(C)CC1 (stereo not given) | 1.52 (≈ 4.79 µM) | 4 (≈ 12.6 µM) | 8 (≈ 25.2 µM) | 0.875 (≈ 2.76 µM) | 2 (≈ 6.3 µM) | 64 (≈ 202 µM) | 4 (≈ 12.6 µM) | 64 (≈ 202 µM) | 1.85 (≈ 5.83 µM) | 4 (≈ 12.6 µM) | 13.8 (≈ 43.5 µM) | 32 (≈ 101 µM) | 0.5 (≈ 1.57 µM) | 0.31 (≈ 0.976 µM) | 0.5 (≈ 1.57 µM) | 16 (≈ 50.4 µM) | 64 (≈ 202 µM) | 8 (≈ 25.2 µM) | Non-toxic |
| OC(Cn1cncn1)(Cn1cncn1)c1ccc(F)cc1F [FLUCONAZOLE] | 16 (≈ 52.2 µM) | 128 (≈ 418 µM) | 4 (≈ 13.1 µM) | 4.6 (≈ 15 µM) | 32 (≈ 104 µM) | > 256 | > 256 | > 256 | 0.73 (≈ 2.38 µM) | 2 (≈ 6.53 µM) | > 256 | > 256 | 16 (≈ 52.2 µM) | 4.21 (≈ 13.7 µM) | 8 (≈ 26.1 µM) | 64 (≈ 209 µM) | > 256 | > 256 | – |
